Measured values published in ChEMBL document CHEMBL1799968, “Dimethyl-diphenyl-propanamide derivatives as nonsteroidal dissociated glucocorticoid receptor agonists” (J Med Chem, 2010).

Key:
Glucocorticoid receptor [1] = target: T1, Glucocorticoid receptor (Homo sapiens, UniProt P04150); assay: Transrepression activity of glucocorticoid receptor in human A549 cells assessed as inhibition of IL1beta-stimulated NFkappaB-dependent E-selectin transcription by luciferase reporter gene assay; format: cell-based
T1 sequence (P04150 whole entry): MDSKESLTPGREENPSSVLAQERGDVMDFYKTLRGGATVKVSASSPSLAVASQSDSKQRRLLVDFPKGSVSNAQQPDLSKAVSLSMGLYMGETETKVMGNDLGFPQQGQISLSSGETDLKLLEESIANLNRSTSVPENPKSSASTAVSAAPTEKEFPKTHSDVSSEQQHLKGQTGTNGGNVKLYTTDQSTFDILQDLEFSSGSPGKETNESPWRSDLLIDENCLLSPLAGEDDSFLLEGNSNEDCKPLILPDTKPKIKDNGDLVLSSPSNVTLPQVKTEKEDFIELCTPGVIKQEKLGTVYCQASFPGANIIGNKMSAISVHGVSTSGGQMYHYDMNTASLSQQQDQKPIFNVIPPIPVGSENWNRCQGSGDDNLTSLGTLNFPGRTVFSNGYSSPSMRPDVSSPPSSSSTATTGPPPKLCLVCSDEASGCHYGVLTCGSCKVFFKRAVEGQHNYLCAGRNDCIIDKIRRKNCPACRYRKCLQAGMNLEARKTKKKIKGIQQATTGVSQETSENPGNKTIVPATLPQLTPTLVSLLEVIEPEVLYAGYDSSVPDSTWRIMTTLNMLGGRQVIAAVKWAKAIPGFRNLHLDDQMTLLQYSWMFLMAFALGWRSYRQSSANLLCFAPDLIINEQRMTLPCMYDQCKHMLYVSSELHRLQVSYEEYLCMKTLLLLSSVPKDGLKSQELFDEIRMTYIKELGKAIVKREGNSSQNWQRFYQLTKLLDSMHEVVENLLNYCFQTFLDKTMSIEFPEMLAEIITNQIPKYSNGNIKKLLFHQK

[2] = target: T2, Mineralocorticoid receptor (Homo sapiens, UniProt P08235); assay: Agonist activity at mineralocorticoid receptor in human A549 cells; format: functional, cell-based
T2 sequence (P08235 whole entry): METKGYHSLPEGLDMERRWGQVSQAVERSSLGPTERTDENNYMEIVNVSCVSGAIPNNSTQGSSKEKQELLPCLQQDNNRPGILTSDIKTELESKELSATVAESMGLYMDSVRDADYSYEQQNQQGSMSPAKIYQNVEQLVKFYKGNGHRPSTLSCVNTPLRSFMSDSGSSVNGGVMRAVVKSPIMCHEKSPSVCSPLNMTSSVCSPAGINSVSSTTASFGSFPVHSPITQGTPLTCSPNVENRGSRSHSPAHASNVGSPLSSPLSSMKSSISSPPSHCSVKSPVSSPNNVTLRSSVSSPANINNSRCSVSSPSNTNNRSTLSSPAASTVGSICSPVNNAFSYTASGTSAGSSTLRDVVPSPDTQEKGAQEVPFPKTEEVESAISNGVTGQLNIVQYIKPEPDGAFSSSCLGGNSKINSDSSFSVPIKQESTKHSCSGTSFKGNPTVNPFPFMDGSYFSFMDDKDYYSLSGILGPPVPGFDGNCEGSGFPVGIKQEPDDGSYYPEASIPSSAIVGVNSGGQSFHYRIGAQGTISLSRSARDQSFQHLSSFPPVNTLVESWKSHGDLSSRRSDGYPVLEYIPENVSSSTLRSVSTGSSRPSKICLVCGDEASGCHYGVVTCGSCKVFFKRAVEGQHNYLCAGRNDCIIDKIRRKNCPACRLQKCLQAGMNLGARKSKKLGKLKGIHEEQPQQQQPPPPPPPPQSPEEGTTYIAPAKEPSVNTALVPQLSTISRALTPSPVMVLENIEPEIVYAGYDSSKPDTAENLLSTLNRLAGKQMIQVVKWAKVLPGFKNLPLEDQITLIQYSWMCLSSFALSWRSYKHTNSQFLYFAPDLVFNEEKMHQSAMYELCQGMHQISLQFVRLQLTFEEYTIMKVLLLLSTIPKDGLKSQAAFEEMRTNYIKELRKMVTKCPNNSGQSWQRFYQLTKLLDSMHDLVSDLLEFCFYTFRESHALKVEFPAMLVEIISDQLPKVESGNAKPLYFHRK

[3] = target: T3, Glucocorticoid receptor (Homo sapiens) (UniProt P04150); assay: Transactivation activity at glucocorticoid receptor in human 13D3/Huh7 cells assessed as induction of tyrosine aminotransferase activity after 24 hrs relative to Dexamethasone; format: cell-based; settings: Huh-7
T3 sequence (whole entry): T1 sequence (P04150 whole entry)
Summary of the method: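 Human 13D3/Huh7 hepatoma cells, 20 K/well, were incubated overnight at 37 °C/5% CO2. They were then treated overnight with compounds in assay medium containing 20 μM forskolin. The reaction was stopped with KOH and A340 read. Results are % activation, with EC50 derived.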

Glucocorticoid receptor [4] = target: T1, Glucocorticoid receptor; assay: Displacement of GS-red from GRapha by fluorescence polarization assay
Glucocorticoid receptor [5] = target: T1, Glucocorticoid receptor; assay: Transrepression activity of glucocorticoid receptor in human A549 cells expressing AP-1 assessed as inhibition of PMA-induced AP-1 activity by luciferase reporter gene assay; format: cell-based
[6] = Selectivity ratio of Ki of GRapha to Ki of estrogen receptor alpha
Estrogen receptor = target: T4, Estrogen receptor (Homo sapiens, UniProt P03372); assay: Binding affinity to ERalpha by fluorescence polarization assay
T4 sequence (P03372 whole entry): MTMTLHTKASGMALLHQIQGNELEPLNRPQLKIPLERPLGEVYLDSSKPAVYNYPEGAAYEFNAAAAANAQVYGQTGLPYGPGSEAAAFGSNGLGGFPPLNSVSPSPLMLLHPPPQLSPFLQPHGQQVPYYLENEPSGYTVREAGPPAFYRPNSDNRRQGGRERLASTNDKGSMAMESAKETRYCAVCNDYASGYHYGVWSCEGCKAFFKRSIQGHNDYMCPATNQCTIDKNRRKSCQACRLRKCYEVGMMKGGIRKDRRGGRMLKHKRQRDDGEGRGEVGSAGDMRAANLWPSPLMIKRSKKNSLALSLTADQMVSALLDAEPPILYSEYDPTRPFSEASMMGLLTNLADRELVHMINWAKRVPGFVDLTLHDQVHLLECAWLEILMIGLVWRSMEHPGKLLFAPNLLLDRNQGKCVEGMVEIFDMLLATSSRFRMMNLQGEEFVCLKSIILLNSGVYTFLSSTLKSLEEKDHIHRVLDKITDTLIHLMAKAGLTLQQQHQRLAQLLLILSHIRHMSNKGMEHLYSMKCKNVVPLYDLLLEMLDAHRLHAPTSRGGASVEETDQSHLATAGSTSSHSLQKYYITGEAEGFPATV
Summary of the method: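 Fluorescence polarization competition of test compound against a fluorescently labelled ligand for binding to full-length receptor or its ligand-binding domain.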

Glucocorticoid receptor [7] = target: T1, Glucocorticoid receptor; assay: Transactivation activity at glucocorticoid receptor in human 13D3/Huh7 cells assessed as induction of tyrosine aminotransferase activity after 24 hrs; format: cell-based, Huh-7
Glucocorticoid receptor [8] = target: T1, Glucocorticoid receptor; assay: Transactivation activity of glucocorticoid receptor ligand binding domain expressed in human NP-1 Hela cells co-expressing GAL4 DNA binding domain by luciferase reporter gene assay; format: cell-based

Structure (SMILES) | EC50 (Glucocorticoid receptor [1]) [µM] | EC50 [2] [µM] | Efficacy [3] [%] | Ki (Glucocorticoid receptor [4]) [µM] | EC50 (Glucocorticoid receptor [5]) [µM] | Ratio Ki [6] | Ki (Estrogen receptor) [µM] | EC50 (Glucocorticoid receptor [7]) [µM] | EC50 (Glucocorticoid receptor [8]) [µM]
CC(C)(C(=O)Nc1nccs1)[C@@H](c1ccccc1)c1ccc(O)cc1 | 0.0295 | > 5 | 21 | 0.0012 | 0.0409 | > 6800 | > 100 | 0.251 | 0.372
CC(C)(C(=O)Nc1nccs1)[C@H]1c2ccccc2Oc2cc(O)ccc21 | 0.0093 | > 5 | 39 | 0.0003 | 0.0175 | > 6800 | 2.3 | 0.0271 | 0.0601
CC(C)(C(=O)Nc1nccs1)[C@@H](c1ccccc1)c1ccc(O)c(F)c1 | 0.0086 | > 5 | 48 | 0.0007 | 0.0159 | > 6800 | > 50 | 0.0361 | 0.119

Further lines, results first:

EC50 (Glucocorticoid receptor [1]) [µM] | EC50 [2] [µM] | Efficacy [3] [%] | Ki (Glucocorticoid receptor [4]) [µM] | EC50 (Glucocorticoid receptor [5]) [µM] | Ratio Ki [6] | Ki (Estrogen receptor) [µM] | EC50 (Glucocorticoid receptor [7]) [µM] | EC50 (Glucocorticoid receptor [8]) [µM] | Structure (SMILES)
0.0086 | > 5 | 29 | 0.0004 | 0.0401 | > 6800 | > 50 | 0.142 | 0.115 | CC(C)(C(=O)Nc1nccs1)[C@@H](c1ccccc1)c1ccc(O)c(Br)c1
0.0035 | > 5 | 45 | 0.0008 | 0.0078 | > 6800 | 5.5 | 0.0913 | 0.0857 | CC(C)(C(=O)Nc1nncs1)[C@H]1c2ccccc2Oc2cc(O)ccc21
